This data set concerns MS2 coat protein. As to the kind of experiment: apparent Kd, MS2 coat protein; higher = weaker binding; RNA-MaP array; FMN 200 µM where present. In a few lines:
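Green signal from SNAP-549-labelled MS2 coat protein was normalised to red-channel RNA signal and to the median Fmax of control clusters. The protein was titrated from 0.7 or 1.5 nM, doubling to 3 µM, without and then with constant ligand, over designs transcribed by stalled E. coli RNA polymerase on Illumina sequencing-chip clusters, in 100 mM Tris-HCl pH 7.5, 80 mM KCl, 4 mM MgCl2, BSA, DTT, yeast tRNA and Tween-20. The apparent Kd is the median of filtered per-cluster binding-curve fits.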

The mark [1] stands for this setting: designed as: OFF switch for flavin mononucleotide, no ligand.
[2] abbreviates: ligand present: flavin mononucleotide, designed as: OFF switch for flavin mononucleotide.
Setting [3] is: designed as: ON switch for flavin mononucleotide, no ligand.
Setting [4] is: ligand present: flavin mononucleotide, designed as: ON switch for flavin mononucleotide.

As for “ACGUGUCGUGUAGGAUAUGACACAGGAAACUGGUCAGAAGGACAUGAGGAUCACCCAUGUAGAGUGUGUUAGGAUGACGUAUGC”, the “apparent Kd” value came to 51.9 nM under setting [1] and 199 nM under setting [2].

In the case of “GGAAAACAUGAGGAUCACCCAUGUAAGGAUAUGCAAAAGGAUAUAGAAGGAAAAAAAAGCAGAAGGUACAAAGG”, the “apparent Kd” value by setting is: under setting [1], 39.9 nM; under setting [2], 74.8 nM.

As to “CCGUCCUGAGGAUAUCCACCCUCAUACAUGAGGAUCACCCAUGUUCACCUUUGGGUUCCCGGAGAAGGCAGUUUUC”, the “apparent Kd” value stood at 80.2 nM under setting [1] and 109 nM under setting [2].

On to “UUGAAUUGAAACAUGAGGAUCACCCAUGUGUCAUAAUUGACAUAGGAUAUGCUUAUACUUUUAAAGCAGAAGGAUGACGAUACU”, for which the “apparent Kd” value is 23.8 nM under setting [3] and 8.8 nM under setting [4].

Regarding “CUGUGACGGAUCCAGAAUUACAACAUGAGGAUCACCCAUGUACAGGAUAUAGGGUUGAUAGGCGCCUAGAAGGGUAUGAUCACG”, the “apparent Kd” value is 156 nM under setting [1] and 177 nM under setting [2].

Take “GUAGCUAUUAUUAUACAUGAGGAUCACCCAUGUUACAUGUGUAAGGAUAUUGAAGUUAUUAUUAUCAAGAAGGUACUAUGCUAC”: the “apparent Kd” value is, setting by setting: under setting [3], 15.5 nM; under setting [4], 8.71 nM.

“AUCGGAAUGUAGAAGGGUGACAUGAGGAUCACCCAUGUUCAAAUGCGUUUUUCGGUAAUUGAUCCACAGGAUAUACUGUCCGUG”: the “apparent Kd” value was 631 nM under setting [3] and 485 nM under setting [4].

For the sequence “UGUCGGAGCAGAGGAUAUACAUGAGGAUCACCCAUGUAAUAAAGUGAAGCCUGAAAACAGGCAAUGUAGAAGGCUGCUCCGACA”, the “apparent Kd” value came out at 11.5 nM under setting [1] and 85 nM under setting [2].

Take “UUAUUAUAUGUAGGAUAUGCAUAUUGUUGUUAUGCAGAAGGACAUGAGGAUCACCCAUGUAUAUUAUUGUUAUAUAUUGUAUAU”: the “apparent Kd” value came to 24.6 nM under setting [1] and 30.5 nM under setting [2].

For “GCGCUUAUACAGAAGGCCAGUUACAUGAGGAUCACCCAUGUUAGAUUGUGGAGGAUAUGUGUUUUAUUACAGAUAGUUGAGCGC”, the “apparent Kd” value is, setting by setting: under setting [3], 13.4 nM; under setting [4], 6.84 nM.

With “UUGGAGUUCGUAGGAUAUGUAGGAUAUUCCUACAUGAGGAUCACCCAUGUUUACAUGGAAGAAGGACAGAAGGACGAGCUCCAU”, the “apparent Kd” value reads like this: under setting [3], 1580 nM; under setting [4], 16.2 nM.

Consider “AUACUCAUGUAAGGAUAUGCAGCCGUUUCGGCUGCAGAAGGUACUAUAAUACAUGAGGAUCACCCAUGUCUAUAAAAUAAAGAC”, for which the “apparent Kd” value under setting [3] was 60.6 nM and the “apparent Kd” value under setting [4] was 41.5 nM.

Consider “AGCUGUGGCAGAGGAUAUACCUCAAUAAUCCAUUGCAAAUAGCGAUGGACAUGAGGAUCACCCAUGUAGAAGGCUGUCUCAGCA”, for which the “apparent Kd” value runs as follows: under setting [1], 323 nM; under setting [2], 733 nM.

“GGAUAGGACAGAGGAUAUACCGAUAGGAUCUACUAUCGAAGAAUCCUCACAUGAGGAUCACCCAUGUAGAAGGCUGUCCUAUCG”: the “apparent Kd” value is, setting by setting: under setting [1], 40.3 nM; under setting [2], 646 nM.

Take “GGACGUCACAUGAACAUGAGGAUCACCCAUGUAAAUUCUCAUGAGGAUAUGGUUCCUAAUUGGAACCAGAAGGCGUGGACGUCC”: the “apparent Kd” value is, setting by setting: under setting [3], 957 nM; under setting [4], 430 nM.

In the case of “CCUUUGAAGAUCCAAAAUUUCGACAUGAGGAUCACCCAUGUGCAGGAUAUCGUGCCAGUGAUGUACGAGAAGGGCAGACUCUGC”, the “apparent Kd” value came to 132 nM under setting [1] and 158 nM under setting [2].

Turning to “AGCUGUGGCCGAGGAUAUCUACUAAUCCAAACCGAAAUAUAAUCGGACAUGAGGAUCACCCAUGUAGAGAAGGCGGUCUCAGCA”, the “apparent Kd” value was 254 nM under setting [1] and 410 nM under setting [2].

As for “GCGCUGCGUCAGAAGGGCCGAAAAGAGAAGACGGCAGGAUAUGACAUGAGGAUCACCCAUGUACACGUCGCCGUGGGUGUUGGA”, the “apparent Kd” value reads like this: under setting [1], 57.9 nM; under setting [2], 65 nM.

As to “ACCGAAUGAACAUGAGGAUCACCCAUGUACCCGAAAGGGAAUGAGGAUAUCGAUAGCAAAGCUAUCGAGAAGGCAUGGGUCGGU”, the “apparent Kd” value by setting is: under setting [3], 573 nM; under setting [4], 169 nM.

Take “UGCCGUGUACAGAAGGGCGACAUGAGGAUCACCCAUGUCUCCUUGUUGGUCGUAGGAUAUGUACCGUGGCUCUCACCUGUGGGA”: the “apparent Kd” value came out at 5.57 nM under setting [1] and 6.95 nM under setting [2].

“ACUUUACAUGAGGAUCACCCAUGUUUUGGUGGAUCAGGAUAUAAAUUGAAUGAGUUUUAGUUAGAAGGGAUAUUUA”: the “apparent Kd” value is 89.8 nM under setting [3] and 99 nM under setting [4].

Regarding “GUACUGUAGUGAGGAUAUACGAGAACGAUAGUUCGGCGAUCCAAUUAUACAUGAGGAUCACCCAUGUAGAAGGCACUUCAGUAC”, the “apparent Kd” value was 10.8 nM under setting [1] and 30.6 nM under setting [2].

Regarding “UUAUUAGCAGGAUAUAUCCACGACCACAUGAGGAUCACCCAUGUGGCCGCUUGAGGUUGUAUAGAAGGGCUUUAUU”, the “apparent Kd” value by setting is: under setting [1], 15.3 nM; under setting [2], 14.6 nM.

For the sequence “UGAACAAUGUAGAAGGCCCACAUUUAUAUGUAGGGAGGAUAUACAUGAGGAUCACCCAUGUAAAGAGCAAGAGGAUUUGACAGA”, the “apparent Kd” value reads like this: under setting [1], 9.49 nM; under setting [2], 17.6 nM.

For the sequence “GUCAGCUCGUGAGGAUAUACAGCACUGCUUCGGCAGUGUAUUAAGAUCACAUGAGGAUCACCCAUGUAGAAGGCACGAGCUGAU”, the “apparent Kd” value is, setting by setting: under setting [1], 28.1 nM; under setting [2], 599 nM.

Regarding “UGUGUUAUUGGAGGAUAUCGAUAUCAAACAUGAGGAUCACCCAUGUUGAGGAUCACACAUGUAAAUGAGAAGGCCGACGUAGUG”, the “apparent Kd” value worked out at 12.5 nM under setting [3] and 16.2 nM under setting [4].

Take “AUAAAACAUGAGGAUCACCCAUGUGAGGAUAUGCUAAAAUAAAAUAAAAUAAAAUAAUGCAGAAGGCACAAAUA”: the “apparent Kd” value runs as follows: under setting [1], 59.6 nM; under setting [2], 74.6 nM.

In the case of “CGAGGACAUGAGGAUCACCCAUGUAGCUACAAAACGCAGCGACAGGAUAUCCUCUGGUUCCCAUAGGAGAAGGGUCAAACCUUG”, the “apparent Kd” value worked out at 29.4 nM under setting [3] and 47.3 nM under setting [4].

Take “GCAGCACUUUAAAACAUGAGGAUCACCCAUGUCGAUUGUUAUGAGGAUAUGCAUCGGAUGAAGAUGCAGAAGGCAUUGUGCUGC”: the “apparent Kd” value under setting [3] turned out to be 7.36 nM and the “apparent Kd” value under setting [4] stood at 6.23 nM.

As for “GAUAGGACAGAGAAGGACAUGGCUAGAGAUACUAGCAUAUGAACCUUCACAUGAGGAUCACCCAUGUAGGAUAUCUGUCCUAUC”, the “apparent Kd” value turned out to be 3.8 nM under setting [1] and 4.86 nM under setting [2].

As for “UUGGACGUCUUAGGAUAUGUAGGAUAUUCCUACAUGAGGAUCACCCAUGUUGACAUGGAAGAAGGACAGAAGGACGAUGUCCAU”, the “apparent Kd” value reads like this: under setting [3], 418 nM; under setting [4], 11.2 nM.

Turning to “UGCAUGUAAGGAUAUGCAACCUGCGCUCAUUAGCAGGUCAAGCAGAAGGUACAUGAGGAUCACCCAUGUGUCCG”, the “apparent Kd” value by setting is: under setting [1], 31.2 nM; under setting [2], 156 nM.

As for “AUCUCAGGACGAGGAUAUCAAUACAUGAGGAUCACCCAUGUAUGAUUACUGUGAUCCUUCAAGGCUGAGAAGGCGUCCCAAAUG”, the “apparent Kd” value came out at 12.2 nM under setting [1] and 27 nM under setting [2].

“UUGGCAACGUAGAAGGGUGACAUGAGGAUCACCCAUGUGCCGAUAUUUCUCGAGAUAUGUCGGCCACAGGAUAUACGUGCGAAC”: the “apparent Kd” value was 107 nM under setting [3] and 120 nM under setting [4].

Regarding “GGUGCGUUUGUGAGGAUAUGCUGGUCCUUGGAUCAGCAGAAGGCACAUGAGGAUCACCCAUGUGGUGUCGUUCC”, the “apparent Kd” value reads like this: under setting [1], 181 nM; under setting [2], 143 nM.

As to “UAGAGUCUUGAGGAUAUUGGUACGUACCGGUCCCAAGAAGGCGAGACAUGAGGAUCACCCAUGUGACCGUGAGC”, the “apparent Kd” value under setting [1] is 31.9 nM and the “apparent Kd” value under setting [2] came out at 47.8 nM.

As to “UGUUUGCGGCAGGAUAUCCAUCCGCGGUGUGGUGGAGAAGGGCUGACAUGAGGAUCACCCAUGUGCGUCCUGUU”, the “apparent Kd” value is, setting by setting: under setting [1], 23.6 nM; under setting [2], 27.9 nM.

For “GUUGCUAUCGGAGGAUAUUCAUACCGGAAACGGACAUGAGGAUCACCCAUGUCGCGAAAGCGUUGGGAGAAGGCCGAUAGCAAC”, the “apparent Kd” value is 248 nM under setting [3] and 21.4 nM under setting [4].

For the sequence “CAAUUUAUGUCAGGAUAUACAAUACAAUGAUUAGUAGAAGGGAUUAAUACAUGAGGAUCACCCAUGUCAUGUGUCAUAGUAACC”, the “apparent Kd” value under setting [1] is 23.9 nM and the “apparent Kd” value under setting [2] is 19.4 nM.

“GGUUGACAAAGUCAACCAAUUCGAACAUGAGGAUCACCCAUGUAGGAUAUGCUACUCAAAGAGUAGCAGAAGGACAUGUGCCUU”: the “apparent Kd” value was 34.3 nM under setting [1] and 188 nM under setting [2].

“AUGUGGUUCCCGGCCAUCGUGUACGAGGAUAUCCUCGAACAUGAGGAUCACCCAUGUAACGUUGUGGAGAAGGCGUACGCUUGG”: the “apparent Kd” value under setting [3] was determined as 130 nM and the “apparent Kd” value under setting [4] amounted to 7.73 nM.

For “UACUUGUUAGGAUAUCUUACAUUUGCAUCAUAGCAACCAUUGGAGAAGGGACAUGAGGAUCACCCAUGUUUGGU”, the “apparent Kd” value under setting [1] turned out to be 42.3 nM and the “apparent Kd” value under setting [2] was found to be 43.8 nM.

As to “CCUCGGUUAGGAUAUGGAUGGUCACCCUGCGGUGUACCGCUCCAGAAGGGACAUGAGGAUCACCCAUGUUACGC”, the “apparent Kd” value runs as follows: under setting [1], 106 nM; under setting [2], 338 nM.

For the sequence “AACGGAAUGUAGAAGGGUGACAUGAGGAUCACCCAUGUUCACAUGCGUAUUAAAGUAUGUGAUCCACAGGAUAUACUGUCCGUG”, the “apparent Kd” value reads like this: under setting [3], 957 nM; under setting [4], 92.8 nM.

Take “UUAAAUCAUGUAGGAUAUGCAUGGCGAAGCUACGCAGAAGGACAUGAGGAUCACCCAUGUUAUAGCUACCGAGUUCGGUGGCAA”: the “apparent Kd” value is, setting by setting: under setting [1], 109 nM; under setting [2], 224 nM.

For the sequence “GGAAGACAUGAGGAUCACCCAUGUGGGAUUAUGGGAGGAUAUACAAAGACGAGAGUCAGAGUAGAAGGCCUAGGAU”, the “apparent Kd” value was 84.3 nM under setting [3] and 33.9 nM under setting [4].

With “GGACGCUAAGGAUAUACAUGAGGAUCACCCAUGUAGCCCGAAAGGGCGCGUUCCUUCUGUAGAAGGUGGCUAAA”, the “apparent Kd” value runs as follows: under setting [1], 17 nM; under setting [2], 25.4 nM.

“GAGAAACAUGAGGAUCACCCAUGUGAGGAUAUGCGUACGUUGUCCGUAGGCGACGUGCGCAGAAGGCGCAAAGG”: the “apparent Kd” value runs as follows: under setting [1], 83.9 nM; under setting [2], 118 nM.
